This note sets out measurements from ChEMBL document CHEMBL1131236, “Antitumor agents. 185. Synthesis and biological evaluation of tridemethylthiocolchicine analogues as novel topoisomerase II inhibitors” (J Med Chem, 1998).

The term EC50 denotes the midpoint of the concentration-response curve. Broadly, the inhibition is the percentage by which the read-out fell short of the control. For orientation: Inhibition means how much of the control response was suppressed. Broadly, the IC50 is the midpoint of a concentration-inhibition curve.

Molecules are shown by their SMILES. Converted amounts (≈) assume the structure as drawn.

Test [1] has as its system SK-MEL-2. Nature of the test: In vitro growth inhibition of SK-MEL-2, malignant melanoma. The test is classed as functional, cell-based. The note with it: Homo sapiens. In a few lines:
(§1)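 Human tumor lines screened in-house: KB, A549, MCF-7, CAKI-1 and SK-MEL-2. Read-out was SRB staining with absorbance at 562 nm.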

The target of test [2] is T1, DNA topoisomerase 1 (Homo sapiens) (UniProt P11387).
T1 sequence (whole entry): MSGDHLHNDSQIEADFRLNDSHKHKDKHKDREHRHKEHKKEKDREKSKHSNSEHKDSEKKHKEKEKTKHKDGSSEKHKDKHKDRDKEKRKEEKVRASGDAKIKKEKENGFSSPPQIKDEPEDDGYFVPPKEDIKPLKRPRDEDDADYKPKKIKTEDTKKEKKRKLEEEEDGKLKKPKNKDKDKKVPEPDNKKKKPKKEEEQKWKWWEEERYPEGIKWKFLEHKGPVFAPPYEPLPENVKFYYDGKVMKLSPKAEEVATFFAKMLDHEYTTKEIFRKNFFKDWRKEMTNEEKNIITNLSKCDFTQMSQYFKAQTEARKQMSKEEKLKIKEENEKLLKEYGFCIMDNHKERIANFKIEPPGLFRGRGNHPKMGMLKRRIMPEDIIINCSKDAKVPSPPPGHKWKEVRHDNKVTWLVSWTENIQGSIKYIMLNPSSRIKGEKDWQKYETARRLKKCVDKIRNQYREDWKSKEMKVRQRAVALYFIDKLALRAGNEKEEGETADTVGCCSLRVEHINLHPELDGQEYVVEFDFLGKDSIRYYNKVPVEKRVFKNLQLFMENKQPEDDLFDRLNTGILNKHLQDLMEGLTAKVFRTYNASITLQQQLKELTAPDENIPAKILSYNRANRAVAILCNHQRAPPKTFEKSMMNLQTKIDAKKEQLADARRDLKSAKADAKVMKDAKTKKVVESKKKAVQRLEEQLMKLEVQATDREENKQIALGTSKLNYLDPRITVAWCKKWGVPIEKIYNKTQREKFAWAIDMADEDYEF
Nature of the test: In vitro inhibitory activity at 100 uM against topoisomerase I measured as ATP-independent relaxation of supercoiled plasmid DNA compared to enzyme and DNA control.

Test [3] deals with A549. The test can be described thus: In vitro percent inhibition of A549, lung carcinoma. The format is functional, Homo sapiens.
Test [4] deals with MCF7. Nature of the test: (§2) In vitro growth inhibition of MCF-7, breast adenocarcinoma. The format is functional, Homo sapiens. In a few lines:
as §1

The target in a further test is Tubulin. The format is protein-complex assay.
Test [5] deals with KB. Nature of the test: In vitro growth inhibition of KB, epidermoid carcinoma of the nasopharynx. The test is classed as functional, cell-based. The note with it: Homo sapiens. In short, it runs like this:
as §1

Test [6] relates to A549. The test can be described thus: In vitro growth inhibition of A549, lung carcinoma. To be noted: Homo sapiens. The test is classed as functional, cell-based. In short, it runs like this:
as §1

In test [7] the target is T2, DNA topoisomerase II (Homo sapiens, UniProt P11388+Q02880). Nature of the test: In vitro inhibitory activity at 100 uM against topoisomerase II measured as ATP-dependent unknotting of P4 DNA compared to enzyme and DNA control. The test is classed as protein assay.
In test [8] the test system is CAKI-1. Nature of the test: In vitro percent inhibition of CAKI-1, Kidney carcinoma. Details: concentration or dose not given beside the values. The format is functional, Homo sapiens.
The test system of test [9] is CAKI-1. The test can be described thus: In vitro growth inhibition of CAKI-1, Kidney carcinoma. The format is functional, cell-based. To be noted: Homo sapiens. In short, it runs like this:
as §1

The subject of test [10] is MCF7. The test is described as §2. The test is classed as functional, cell-based. The note with it: Homo sapiens. In a few lines: as §1
For test [11], the system named is SK-MEL-2. Nature of the test: In vitro percent inhibition of SK-MEL-2 cells, malignant melanoma. The test is classed as functional, Homo sapiens. Further details: concentration or dose not given beside the values.
Test [12] has as its system KB. The test can be described thus: In vitro epidermoid carcinoma of the nasopharynx. The test is classed as functional, Homo sapiens. In a few lines: as §1
In a further test the test system is A549 (Homo sapiens). Nature of the test: In vitro percent inhibition of A549, lung carcinoma.
Test [13] has as its system SK-MEL-2. Nature of the test: In vitro percent inhibition of growth of SK-MEL-2, malignant melanoma. The format is functional, Homo sapiens.
Test [14] concerns CAKI-1. The test can be described thus: In vitro percent inhibition of growth of CAKI-1, Kidney carcinoma. The test is classed as functional, Homo sapiens.
For test [15], the target named is T2, DNA topoisomerase II. Nature of the test: In vitro activity against mammalian topoisomerase II measured as ATP-dependent unknotting of P4 DNA compared to enzyme and DNA control. The test is classed as protein assay. The note with it: concentration not given here. In a few lines:
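Topo II inhibition read as ATP-dependent unknotting of P4 DNA, compared with enzyme-only and DNA-only control reactions.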

The subject of test [16] is SK-MEL-2. Nature of the test: In vitro growth inhibition of SK-MEL-2, malignant melanoma. The test is classed as functional, cell-based. The note with it: Homo sapiens. In short, it runs like this: as §1
The target of test [17] is T1, DNA topoisomerase 1 (Homo sapiens). Nature of the test: In vitro inhibition against topoisomerase I activity Measured as ATP independent relaxation of supercoiled plasmid DNA compared to enzyme and DNA control reaction relative to Camptothecin (100 uM). In short, it runs like this: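 Topo I inhibition read as ATP-independent relaxation of supercoiled plasmid DNA, compared with enzyme and DNA control reactions. Camptothecin at 100 μM was the positive control.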

As to `CCC(=O)Oc1cc2c(c(OC(=O)CC)c1OC(=O)CC)-c1ccc(SC)c(=O)cc1[C@@H](NC(=O)c1ccc([N+](=O)[O-])cc1)CC2`, the EC50 in the test with SK-MEL-2 [1] is 12.9 µg/mL (≈ 19.9 µM); with KB [5], 12.3 µg/mL (≈ 19 µM); in the test on A549 [6], more than 25.9 µg/mL; with CAKI-1 [9] it was more than 25.9 µg/mL; in the test on MCF7 [10], more than 12.9 µg/mL. Further, the inhibition (in [2]; against DNA topoisomerase II [7]) was 0% in each case. For the same compound, the values for the Inhibition in the test on A549 [3], in the test on MCF7 [4] and with CAKI-1 [8] were 29%, 40% and 16%, respectively. On Tubulin, this compound had a half-inhibitory concentration (IC50) of more than 40 µM.

As to `CSc1ccc2c(cc1=O)[C@@H](NC(=O)c1ccc(N)cc1)CCc1cc(O)c(O)c(O)c1-2`, the Inhibition in the test with SK-MEL-2 [11] is recorded as 0%; in the test with KB [12], 35%; in the test on A549 (Homo sapiens), 39%; with CAKI-1 [8], 13%. The EC50 with SK-MEL-2 [1] is more than 18 µg/mL; with KB [5] it was more than 18 µg/mL; in the test on A549 [6], more than 18 µg/mL; in the test with CAKI-1 [9] it was more than 18 µg/mL; with MCF7 [10] it was 14.8 µg/mL (≈ 32.9 µM).

`COC(=O)Oc1cc2c(c(OC(=O)OC)c1OC(=O)OC)-c1ccc(SC)c(=O)cc1[C@@H](NC(=O)c1ccc([N+](=O)[O-])cc1)CC2`: the Inhibition in the test on SK-MEL-2 [13] is recorded as 44%; with CAKI-1 [14], 38%. For the same compound, the inhibition (on DNA topoisomerase II [15]; in test [17]) was 0% throughout. Further, the IC50 against Tubulin is more than 40 µM. For the same compound, the EC50 was more than 26.2 µg/mL in the test on SK-MEL-2 [16]; 6.5 µg/mL (≈ 9.93 µM) with KB [5]; 24.2 µg/mL (≈ 37 µM) in the test with A549 [6]; more than 26.2 µg/mL in the test with CAKI-1 [9]; 13.1 µg/mL (≈ 20 µM) in the test with MCF7 [10].
